In ChEMBL document CHEMBL1151794, “Synthesis and pharmacological evaluation of bis-3-(3,4-dichlorophenyl)acrylamide derivatives as glycogen phosphorylase inhibitors” (Bioorg Med Chem, 2008):
pIC50: −log10 of the molar value.

Tests used:
[1] = biological target: T1, Glycogen phosphorylase, liver form (Homo sapiens, UniProt P06737); test: Inhibition of human liver glycogen phosphorylase a in presence of glucose
T1 sequence (P06737 whole entry): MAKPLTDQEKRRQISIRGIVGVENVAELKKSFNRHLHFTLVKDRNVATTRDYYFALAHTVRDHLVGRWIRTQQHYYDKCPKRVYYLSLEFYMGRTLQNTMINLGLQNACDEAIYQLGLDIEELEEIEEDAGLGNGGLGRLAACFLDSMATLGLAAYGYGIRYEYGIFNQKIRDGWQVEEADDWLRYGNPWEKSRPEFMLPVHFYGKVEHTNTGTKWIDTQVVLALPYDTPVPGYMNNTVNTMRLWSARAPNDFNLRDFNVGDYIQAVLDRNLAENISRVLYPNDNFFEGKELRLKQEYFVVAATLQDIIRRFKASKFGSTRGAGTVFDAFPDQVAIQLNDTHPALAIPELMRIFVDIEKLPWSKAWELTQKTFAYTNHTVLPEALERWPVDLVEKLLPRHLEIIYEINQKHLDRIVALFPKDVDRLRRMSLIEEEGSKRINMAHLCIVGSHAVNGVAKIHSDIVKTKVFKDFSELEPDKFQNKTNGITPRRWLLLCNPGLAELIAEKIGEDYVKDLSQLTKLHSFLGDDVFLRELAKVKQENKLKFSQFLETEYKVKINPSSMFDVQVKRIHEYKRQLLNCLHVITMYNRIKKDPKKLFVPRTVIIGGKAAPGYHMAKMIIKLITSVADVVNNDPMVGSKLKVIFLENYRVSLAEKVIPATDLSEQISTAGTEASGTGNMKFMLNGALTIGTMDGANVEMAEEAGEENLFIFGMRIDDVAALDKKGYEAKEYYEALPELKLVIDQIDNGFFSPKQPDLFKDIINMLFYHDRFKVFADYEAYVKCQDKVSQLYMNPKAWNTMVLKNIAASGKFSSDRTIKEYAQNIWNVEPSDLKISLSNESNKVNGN
In short: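 Recombinant human liver GPa assayed in the forward direction by NADPH formation, coupled through phosphoglucomutase (77 U/L) and glucose-6-phosphate dehydrogenase (385 U/L). Conditions: pH 6.8 phosphate buffer with 45 mM KH2PO4, β-NADP, glucose 1,6-bisphosphate, 0.24% glycogen and 10.85 mM glucose. Compounds were added in DMSO before the enzyme; DMSO served as blank and caffeine as positive control. Enzyme addition started the reaction; IC50 was derived by logistic regression.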

[2] = biological target: T1, Glycogen phosphorylase, liver form; test: Inhibition of human liver glycogen phosphorylase a in absence of glucose
[3] = biological target: T2, Glycogen phosphorylase, liver form (Homo sapiens) (UniProt P06737); test: Inhibition of human liver glycogen phosphorylase a in absence of glucose at 10 uM
T2 sequence (whole entry): T1 sequence (P06737 whole entry)

pIC50 [1] | pIC50 [2] | inhibition [3] | Structure (SMILES)
7.59 | 6.51 | – | O=C(/C=C/c1ccc(Cl)c(Cl)c1)NCC[S+]([O-])CCNC(=O)/C=C/c1ccc(Cl)c(Cl)c1
7.59 | 6.37 | – | O=C(/C=C/c1ccc(Cl)c(Cl)c1)NCCOCCNC(=O)/C=C/c1ccc(Cl)c(Cl)c1
– | – | 51% | O=C(/C=C/c1ccc(Cl)c(Cl)c1)NCCNCCNC(=O)/C=C/c1ccc(Cl)c(Cl)c1
7.64 | 6.59 | – | O=C(/C=C/c1ccc(Cl)c(Cl)c1)NCCCCCNC(=O)/C=C/c1ccc(Cl)c(Cl)c1
– | 4.23 | – | O=C(C#Cc1ccc(Cl)c(Cl)c1)NCCCCCNC(=O)C#Cc1ccc(Cl)c(Cl)c1
7.92 | 6.35 | – | O=C(/C=C/c1ccc(Cl)c(Cl)c1)NCCSCCNC(=O)/C=C/c1ccc(Cl)c(Cl)c1
– | 4.48 | – | O=C(/C=C/c1ccc(Cl)c(Cl)c1)NCCCCCCCCNC(=O)/C=C/c1ccc(Cl)c(Cl)c1
– | – | 36% | O=C(/C=C\c1ccc(Cl)c(Cl)c1)NCCCCCNC(=O)/C=C\c1ccc(Cl)c(Cl)c1
– | – | 48% | CC(C)(C)OC(=O)N(CCNC(=O)/C=C/c1ccc(Cl)c(Cl)c1)CCNC(=O)/C=C/c1ccc(Cl)c(Cl)c1
– | 4.26 | – | O=C(/C=C/c1ccc(Cl)c(Cl)c1)NCCCNC(=O)/C=C/c1ccc(Cl)c(Cl)c1
– | 4.35 | – | O=C(CCc1ccc(Cl)c(Cl)c1)NCCCCCNC(=O)CCc1ccc(Cl)c(Cl)c1
– | 4.74 | – | O=C(/C=C/c1ccc(Cl)c(Cl)c1)NCCCCCCNC(=O)/C=C/c1ccc(Cl)c(Cl)c1
7.37 | 6.38 | – | O=C(/C=C/c1ccc(Cl)c(Cl)c1)NCCCCNC(=O)/C=C/c1ccc(Cl)c(Cl)c1
– | 4.96 | – | O=C(/C=C/c1ccc(Cl)c(Cl)c1)NCCCCCCCNC(=O)/C=C/c1ccc(Cl)c(Cl)c1
– | 4.70 | – | O=C(/C=C/c1ccc(Cl)c(Cl)c1)NCCNC(=O)/C=C/c1ccc(Cl)c(Cl)c1
– | – | 0% | CCCNC(=O)/C=C/c1ccc(Cl)c(Cl)c1
– | 5.82 | – | O=C(/C=C/c1ccc(Cl)c(Cl)c1)NCCS(=O)(=O)CCNC(=O)/C=C/c1ccc(Cl)c(Cl)c1
